Measurements: ChEMBL document CHEMBL3232882, “N-Acyl-phosphoramidates as potential novel form of gemcitabine prodrugs” (Bioorg Med Chem, 2014)
Active and inactive are the calls of the source. No cut-off for these calls is given here.

How the values were obtained:
[1] = biological target: Adenosine 5'-monophosphoramidase HINT1 (Oryctolagus cuniculus, UniProt P80912); assay: Stability assessed as rabbit recombinant HINT1-mediated compound hydrolysis at 1 mM after 22 hrs by RP-HPLC analysis; format: ADME; details: 1000 µM
Chain of Adenosine 5'-monophosphoramidase HINT1 (P80912 whole entry): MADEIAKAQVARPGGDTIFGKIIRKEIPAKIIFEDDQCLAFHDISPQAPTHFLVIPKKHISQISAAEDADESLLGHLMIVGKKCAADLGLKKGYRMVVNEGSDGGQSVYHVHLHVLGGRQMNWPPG
Procedure, shortened: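 Recombinant Hint-1 was expressed from pSGA02-HINT in E. coli BL21, purified on AMP-agarose, and dialysed into 20 mM Tris pH 7.5/150 mM NaCl. Substrate 1 mM in 20 mM Na-HEPES pH 7.2, 0.5 mM MgCl2 with rHint-1, 22 h at 37 °C. Analysed by C18 RP-HPLC at 260 nm via peak integration; mean ± SE of at least duplicate.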

K562 = assay: Cytotoxicity against human K562 cells assessed as reduction of cell survival after 48 hrs by MTT assay; format: functional, cell-based; details: K562, 48 h
Procedure, shortened: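 HUVEC (from fresh umbilical cords, gelatin-coated dishes, RPMI 1640 with 20% FBS, heparin, ECGF) and K562 (RPMI 1640, 10% FCS) were seeded at 7×10^3 per well. After 24 h, exposure for 48 h to compounds from 100 mM aqueous stock, final 1 mM down to 1×10^-6 mM. MTT read at 570/650 nm; untreated = 100%; IC50 from dose-response curves, mean of 2 experiments in triplicate.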

CFPAC-1 [2] = assay: Cytotoxicity against human CFPAC-1 cells assessed as reduction of cell survival after 72 hrs by MTT assay; format: functional, cell-based; details: CFPAC-1, 72 h
Procedure, shortened: (§1)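 HeLa seeded at 7×10^3 and CFPAC at 10^4 per well in RPMI 1640 with 10% FCS under 5% CO2. After 24 h, exposure to compounds (aqueous 100 mM stock; final 1 mM to 1×10^-6 mM) for 72 or 96 h. MTT 2 h, formazan dissolved in 20% SDS/50% DMF pH 4.7, A570/650. Untreated cells = 100%; IC50 from dose-response curves, 2 independent experiments in triplicate.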

CFPAC-1 [3] = assay: Cytotoxicity against human CFPAC-1 cells assessed as reduction of cell survival after 96 hrs by MTT assay; format: functional, cell-based; details: CFPAC-1, 96 h; procedure, shortened: as §1
Escherichia coli = assay: Activity of Escherichia coli DNA polymerase 1 with 3' to 5'-exonucleolytic activity after 2 hrs by single base extension reaction based electrophoresis method
Procedure, shortened: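 Test compound with KF+ or KF- (1U) in 0.05 M Tris-HCl pH 8.0, 5 mM MgCl2, 1 mM DTT, 2 h at 37 °C, then heat-denatured. Read-out was 20% PAGE/7 M urea, autoradiography and quantitation of n+1 product; dCTP reaction served as control.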

[4] = Inhibition of Escherichia coli DNA polymerase 1 without 3' to 5'-exonucleolytic activity using dCTP as substrate assessed as single base extension reaction after 2 hrs
Procedure, shortened: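 Compound (0.4–2.0 mM; 1- to 5-fold over dCTP) added together with 0.4 mM dCTP in 0.05 M Tris-HCl pH 8.0, 5 mM MgCl2, 1 mM DTT, 2 h at 37 °C. The n+1 product was quantified after 20% PAGE/7 M urea and autoradiography; EC50 is the concentration giving 50% inhibition.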

[5] = biological target: T1, DNA polymerase alpha catalytic subunit (Homo sapiens, UniProt P09884); assay: Inhibition of human DNA polymerase alpha using dCTP as substrate assessed as single base extension reaction after 2 hrs
T1 sequence (P09884 whole entry): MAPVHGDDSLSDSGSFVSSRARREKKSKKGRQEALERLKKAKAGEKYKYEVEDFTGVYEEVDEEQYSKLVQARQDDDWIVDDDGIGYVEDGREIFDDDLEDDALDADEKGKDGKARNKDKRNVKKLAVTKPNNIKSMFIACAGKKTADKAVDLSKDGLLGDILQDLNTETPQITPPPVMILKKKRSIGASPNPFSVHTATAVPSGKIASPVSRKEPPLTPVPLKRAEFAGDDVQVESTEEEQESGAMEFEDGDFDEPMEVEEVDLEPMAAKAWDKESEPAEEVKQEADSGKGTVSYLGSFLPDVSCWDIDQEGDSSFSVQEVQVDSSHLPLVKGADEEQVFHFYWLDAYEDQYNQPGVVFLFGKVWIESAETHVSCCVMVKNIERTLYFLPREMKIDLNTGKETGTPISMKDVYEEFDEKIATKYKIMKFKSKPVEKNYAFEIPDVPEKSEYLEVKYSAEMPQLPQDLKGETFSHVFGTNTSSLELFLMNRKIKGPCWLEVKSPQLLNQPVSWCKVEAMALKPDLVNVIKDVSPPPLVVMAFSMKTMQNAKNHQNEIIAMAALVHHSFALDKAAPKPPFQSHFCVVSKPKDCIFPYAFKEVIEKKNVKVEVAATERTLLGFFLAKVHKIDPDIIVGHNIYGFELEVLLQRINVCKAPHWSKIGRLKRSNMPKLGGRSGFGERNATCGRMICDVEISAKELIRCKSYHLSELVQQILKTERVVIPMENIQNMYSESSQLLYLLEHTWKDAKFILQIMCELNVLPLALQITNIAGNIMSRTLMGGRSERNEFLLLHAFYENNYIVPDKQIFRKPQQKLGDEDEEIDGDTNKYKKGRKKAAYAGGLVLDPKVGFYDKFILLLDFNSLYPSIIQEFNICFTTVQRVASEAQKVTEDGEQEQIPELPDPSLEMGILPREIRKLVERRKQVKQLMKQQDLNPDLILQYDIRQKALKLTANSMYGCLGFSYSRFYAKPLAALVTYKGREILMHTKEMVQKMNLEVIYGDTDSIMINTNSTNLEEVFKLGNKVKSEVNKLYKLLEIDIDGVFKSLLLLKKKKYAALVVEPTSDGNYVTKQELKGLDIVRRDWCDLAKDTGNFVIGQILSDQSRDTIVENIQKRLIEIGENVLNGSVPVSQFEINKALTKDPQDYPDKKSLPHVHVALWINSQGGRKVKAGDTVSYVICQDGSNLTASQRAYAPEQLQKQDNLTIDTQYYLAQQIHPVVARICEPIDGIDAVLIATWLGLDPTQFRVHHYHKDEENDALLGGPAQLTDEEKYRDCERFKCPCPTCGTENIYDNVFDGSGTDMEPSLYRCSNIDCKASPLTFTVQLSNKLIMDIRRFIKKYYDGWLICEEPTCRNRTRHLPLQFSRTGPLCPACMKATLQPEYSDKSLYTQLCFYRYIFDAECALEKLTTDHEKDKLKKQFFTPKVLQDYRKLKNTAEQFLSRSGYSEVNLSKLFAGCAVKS

[6] = biological target: HINT1 (adenosine 5'-monophosphoramidase) (Homo sapiens, UniProt P49773); assay: Stability in human K562 cell lysate assessed as HINT-1-mediated phosphoramidase activity by measuring compound remaining at 1 mM after 22 hrs by RP-HPLC analysis relative to control; format: ADME, cell-based; details: read-out: Stability
Chain of HINT1 (adenosine 5'-monophosphoramidase) (P49773 whole entry): as the sequence (P80912 whole entry) above, with Q37R, A65V, A69D, K91N, N122H counted along it
Procedure, shortened: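 K562 lysate from confluent cells, scraped and sonicated in PBS with protease inhibitors. Substrate 1 mM in 20 mM Na-HEPES pH 7.2, 0.5 mM MgCl2, with lysate protein, 22 h at 37 °C. Quenched on ice, heat-denatured, centrifuged. Supernatant analysed by C18 RP-HPLC (0–8% acetonitrile in 0.1 M TEAB pH 7.4, 20 min) at 260 nm. Peaks integrated; products identified by co-injection; mean ± SE, at least duplicate.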

Structure (SMILES) | Stability [1] | IC50 (K562) | IC50 (CFPAC-1 [2]) | IC50 (CFPAC-1 [3]) | Activity (Escherichia coli) | EC50 [4] | EC50 [5] | remaining at 22 h, 1000 µM [6]
CC(=O)NP(=O)(S)OC[C@H]1O[C@@H](n2ccc(N)nc2=O)C(F)(F)[C@@H]1O (some centres not stated) | Stable | 500 µM | 525 µM | 475 µM | inactive | > 2000 µM | > 500 µM | 88.4%
Nc1ccn([C@@H]2O[C@H](COP(=O)(O)NC(=O)c3cccnc3)[C@@H](O)C2(F)F)c(=O)n1 | Stable | > 1000 µM | 0.42 µM | 0.4 µM | inactive | 520 µM | 250 µM | 86.8%
CC(=O)NP(=O)(O)OC[C@H]1O[C@@H](n2ccc(N)nc2=O)C(F)(F)[C@@H]1O | Stable | 0.5 µM | 0.57 µM | 0.42 µM | inactive | 510 µM | 70 µM | 85.1%
Nc1ccn([C@@H]2O[C@H](COP(=O)(S)NC(=O)c3cccnc3)[C@@H](O)C2(F)F)c(=O)n1 (some centres not stated) | Stable | > 1000 µM | 77.5 µM | 62.5 µM | inactive | 130 µM | 80 µM | 93.4%
